From ChEMBL document CHEMBL1909505, “Leonurine-cysteine analog conjugates as a new class of multifunctional anti-myocardial ischemia agent” (Eur J Med Chem, 2011)
Active and inactive are the calls of the source. The rule behind the calls is not given here.

Legend:
[1] = Antiapoptotic activity against hypoxia-induced Sprague-Dawley NRVM assessed as decrease in bax expression treated 12 hrs before hypoxia challenge measured after 5 hrs by RT-PCR analysis relative to control; type: functional; settings: Rattus norvegicus
[2] = Antiapoptotic activity against hypoxia-induced Sprague-Dawley NRVM assessed as increase in myofilaments integrity preservation treated 12 hrs before hypoxia challenge measured after 5 hrs by transmission electron microscopy; type: functional; settings: Rattus norvegicus
In short: (§1)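 Neonatal rat ventricular myocytes cultured 72 h (DMEM, 10% FBS, 5-bromodeoxyuridine), pretreated 12 h, then put in hypoxic solution. Cells fixed 2 h in 2.5% glutaraldehyde in PBS, post-fixed 1 h in 1% osmium tetroxide, dehydrated through graded ethanol, embedded in Epon 812, and examined by transmission electron microscopy (×11000). Compared with normoxic and hypoxic untreated groups.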

Rattus norvegicus [3] = organism: Rattus norvegicus; assay: Cardioprotective activity against hypoxia-induced Sprague-Dawley NRVM damage assessed as increased cell viability at 0.1 umol/L treated 12 hrs before hypoxia challenge measured after 5 hrs by MTT assay; type: functional
In short: (§2)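 Myocytes seeded at 1×10^5 cells/mL and cultured 72 h at 37 °C in 5% CO2, pretreated 12 h, then exposed to hypoxic solution. MTT added for 4 h, formazan dissolved in DMSO, absorbance read at 570 nm. Viability given as percent of normoxic control, taken as 100%.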

[4] = Cardioprotective activity against hypoxia-induced Sprague-Dawley NRVM damage assessed as decrease in ROS level treated 12 hrs before hypoxia challenge measured after 5 hrs […]; type: functional; settings: Rattus norvegicus
In short: (§3)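 Kit assays per the manufacturer for ROS level and catalase activity in hypoxic myocytes pretreated 12 h. Means ± S.E.M. from three samples; t-test versus the model group.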

[5] = Antiapoptotic activity against hypoxia-induced Sprague-Dawley NRVM assessed as appearance of distinct sarcomeres treated 12 hrs before hypoxia challenge measured after 5 hrs by transmission electron microscopy; type: functional; settings: Rattus norvegicus; in short: as §1
[6] = Antiapoptotic activity against hypoxia-induced Sprague-Dawley NRVM assessed as inhibition of cell necrosis treated 12 hrs before hypoxia challenge measured after 5 hrs by AnnexinV-FITC/PI staining-based flow cytometric analysis; type: functional; settings: Rattus norvegicus
In short: (§4)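 Cardiomyocytes pretreated 12 h before hypoxia. Annexin V-FITC/PI staining done with a kit per the manufacturer, then read by flow cytometry to separate apoptotic from necrotic cells. Means ± S.E.M. from three samples; two-tailed Student's t-test versus the model group.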

[7] = Antiapoptotic activity against hypoxia-induced Sprague-Dawley NRVM assessed as decrease in nucleus aggregation treated 12 hrs before hypoxia challenge measured after 5 hrs by transmission electron microscopy; type: functional; settings: Rattus norvegicus; in short: as §1
[8] = Cardioprotective activity against hypoxia-induced Sprague-Dawley NRVM damage assessed as increase in SOD activity treated 12 hrs before hypoxia challenge measured after 5 hrs […]; type: functional; settings: Rattus norvegicus
[9] = Cardioprotective activity against hypoxia-induced Sprague-Dawley NRVM damage assessed as inhibition of LDH release treated 12 hrs before hypoxia challenge measured after 5 hrs; type: functional; settings: Rattus norvegicus
[10] = Antiapoptotic activity against hypoxia-induced Sprague-Dawley NRVM assessed as decrease in nuclear condensation treated 12 hrs before hypoxia challenge measured after 5 hrs by transmission electron microscopy; type: functional; settings: Rattus norvegicus; in short: as §1
[11] = Antiapoptotic activity against hypoxia-induced Sprague-Dawley NRVM assessed as increase in bcl-2 expression treated 12 hrs before hypoxia challenge measured after 5 hrs by RT-PCR analysis relative to control; type: functional; settings: Rattus norvegicus
[12] = Antiapoptotic activity against hypoxia-induced Sprague-Dawley NRVM assessed as increase in Bcl2 to Bax mRNA expression ratio treated 12 hrs before hypoxia challenge measured after 5 hrs by RT-PCR analysis relative to control; type: functional; settings: Rattus norvegicus
[13] = Cardioprotective activity against hypoxia-induced Sprague-Dawley NRVM damage assessed as increase in hydrogen sulfide level at 0.1 uM treated 12 hrs before hypoxia challenge measured after 5 hrs; type: functional; settings: Rattus norvegicus
[14] = Antiapoptotic activity against hypoxia-induced Sprague-Dawley NRVM assessed as decrease in nuclei-shrunk treated 12 hrs before hypoxia challenge measured after 5 hrs using Hoechst 33258 staining-based by fluorescence microscopy; type: functional; settings: Rattus norvegicus
In short: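 After 12 h pretreatment and hypoxia, myocytes were stained with Hoechst 33258 and photographed under fluorescence (×400). Each image is representative of three independent observations.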

[15] = Antiapoptotic activity against hypoxia-induced Sprague-Dawley NRVM assessed as decrease in cleaved-caspase-3 to procaspase-3 ratio treated 12 hrs before hypoxia challenge measured after 5 hrs by Western blot analysis relative to control; settings: Rattus norvegicus
[16] = Cardioprotective activity against hypoxia-induced Sprague-Dawley NRVM damage assessed as increase in CAT activity treated 12 hrs before hypoxia challenge measured after 5 hrs […]; type: functional; settings: Rattus norvegicus; in short: as §3
[17] = Cardioprotective activity against hypoxia-induced Sprague-Dawley NRVM damage assessed as increase in hydrogen sulfide level treated 12 hrs before hypoxia challenge measured after 5 hrs; type: functional; settings: Rattus norvegicus
In short: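 H2S in culture medium: 0.5 mL supernatant mixed with 0.25 mL 1% zinc acetate, then 0.25 mL 10% TCA to remove protein, centrifuged 12,000 g for 10 min at 4 °C. Absorbance read at 670 nm in duplicate against a same-day NaHS calibration curve. Cells pretreated 12 h before hypoxia; three or six samples.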

[18] = Antiapoptotic activity against hypoxia-induced Sprague-Dawley NRVM assessed as decrease in apoptotic cells treated 12 hrs before hypoxia challenge measured after 5 hrs by AnnexinV-FITC/PI staining-based flow cytometric analysis; type: functional, cell-based; settings: Rattus norvegicus; in short: as §4
Rattus norvegicus [19] = organism: Rattus norvegicus; assay: Cardioprotective activity against hypoxia-induced Sprague-Dawley NRVM damage assessed as decrease in MDA level treated 12 hrs before hypoxia challenge measured after 5 hrs […]; type: functional
Rattus norvegicus [20] = organism: Rattus norvegicus; assay: Cardioprotective activity against hypoxia-induced Sprague-Dawley NRVM damage assessed as increased cell viability at 0.1 uM treated 12 hrs before hypoxia challenge measured after 5 hrs by MTT assay; type: functional; in short: as §2
[21] = Down regulation of caspase-3 expression in hypoxia-induced Sprague-Dawley NRVM treated 12 hrs before hypoxia challenge measured after 5 hrs by RT-PCR down analysis relative to control; type: functional; settings: Rattus norvegicus
[22] = Cardioprotective activity against hypoxia-induced Sprague-Dawley NRVM damage assessed as inhibition of LDH release at 0.1 uM treated 12 hrs before hypoxia challenge measured after 5 hrs; type: functional; settings: Rattus norvegicus

SMILES	Activity (Rattus norvegicus [3])	inhibition [9]	Activity [13]	Activity [17]	Activity (Rattus norvegicus [20])	inhibition [22]	other results
C#CCSC[C@H](N)C(=O)Oc1c(OC)cc(C(=O)OCCCCNC(=N)N)cc1OC	Active	Active	Active	Active	Active	Active	fold change (FC) [1]: 0.89; Activity [2]: Active; Activity [4]: Active; Activity [5]: Active; inhibition [6]: inactive; Activity [7]: Active; Activity [8]: Active; Activity [10]: Active; fold change (FC) [11]: 0.98; fold change (FC) [12]: 1.22; Activity [14]: Active; Activity [15]: Active; Activity [16]: Active; Activity [18]: Active; Activity (Rattus norvegicus [19]): Active; Activity [21]: Active
COc1cc(C(=O)OCCCCNC(=N)N)cc(OC)c1OC(=O)CCSSCCC(=O)Oc1c(OC)cc(C(=O)OCCCCNC(=N)N)cc1OC	Active	Active	–	inactive	–	–	–
C#CCSC[C@H](N)C(=O)O	–	–	Active	–	Active	Active	–
COc1cc(C(=O)OCCCCNC(=N)N)cc(OC)c1O	–	–	Active	–	Active	Active	–
C=CCSC[C@H](N)C(=O)Oc1c(OC)cc(C(=O)OCCCCNC(=N)N)cc1OC	Active	Active	–	Active	–	–	–
